# UPR CHOP act – activators of apoptotic CHOP UPR arm, primary screen, cell-based, CHO-CHOP luciferase reporter, luminescence, uHTS. UPR activation; percent of tunicamycin response over DMSO baseline. activation, % at 10 µM. 0.34% of 330,000 active. AID 449763, 2010;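 active = at 10 µM dose, activation of 40% or more, normalized to positive control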;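 also: 100% = tunicamycin at 10 µg/mL and 0% = DMSO alone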
#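 Assay system: CHO cells with stable CHOP pathway luciferase reporter; Buffer or medium: F12 plus 10% serum; Times: 16-18 h cell attachment, then 6 h compound exposure, 37 °C; Signal: luciferase luminescence; Read-out basis: percent activation relative to tunicamycin control; Control set: tunicamycin high control, DMSO low control.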
# XBP1 UPR activ – activators of adaptive XBP1 UPR arm, primary screen, cell-based, CHO-XBP1 luciferase reporter, luminescence, uHTS. IRE1-XBP1 UPR activation; percent of tunicamycin response, DMSO as zero. activation, % at 20 µM. 0.33% of 330,000 active;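 active = versus positive control, 20 µM dose yields 30% or more activation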;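 also: 100% = tunicamycin at 10 µg/mL and 0% = DMSO only wells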
#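 Material: IRE1-XBP1 luciferase reporter CHO line / Quantity: one thousand reporter cells per well / Buffer or medium: F12 with 10% serum / Compound: 20 µM single concentration, DMSO 1% / Times: 6 h treatment, 37 °C / Detection: Steady-Glo luciferase glow luminescence, 10 min after reagent addition / Benchmarks: tunicamycin high, DMSO low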
# Beta2AR agonist – beta2AR agonists driving receptor internalization, primary screen, cell-based, FAP fluorogen, flow cytometry; Beta-2 adrenergic receptor (Homo sapiens), P07550; Am2.2-beta2AR cells; response, % (test concentration not listed); 0.43% of 340,000 active; AID 504454, 2011;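 active = response above a set limit, near 3 SD of response in nonfluorescent compounds, cut at about 42% in these data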
# Target sequence (P07550 whole entry, looked up): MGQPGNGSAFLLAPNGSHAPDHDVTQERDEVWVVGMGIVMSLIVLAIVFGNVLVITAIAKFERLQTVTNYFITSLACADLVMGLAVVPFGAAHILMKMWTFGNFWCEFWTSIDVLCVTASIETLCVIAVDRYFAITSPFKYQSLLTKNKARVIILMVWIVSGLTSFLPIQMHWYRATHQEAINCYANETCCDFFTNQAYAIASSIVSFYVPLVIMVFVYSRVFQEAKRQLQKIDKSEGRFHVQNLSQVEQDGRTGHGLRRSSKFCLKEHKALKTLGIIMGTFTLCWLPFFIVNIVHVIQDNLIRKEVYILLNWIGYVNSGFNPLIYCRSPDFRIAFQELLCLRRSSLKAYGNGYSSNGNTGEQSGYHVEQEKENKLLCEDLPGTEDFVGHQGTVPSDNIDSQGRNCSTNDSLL
# CHOP inhibitor – inhibitors of CHOP promoter induction, primary screen, cell-based, unfolded protein response, luciferase reporter; CHO-K1 CHOP-promoter luciferase, tunicamycin-induced, 15-18 h; inhibition, % at 10 µM; 3.8% of 220,000 active; AID 2732, 2010;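 active = compounds that reduced the stress-induced luciferase reporter signal by more than about 70% of percent inhibition, limit read from the data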;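 also: 0% = tunicamycin plus vehicle and 100% = wells without tunicamycin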
# p-CIP stab down – p/CIP-EGFP fusion destabilizers, primary screen, fluorescence, F442A cells; Q05BA5; 0.01% of 290,000 active; 16 h; decrease of EGFP signal, % at 10 µM;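 active = EGFP signal decrease of at least 30% at 10 µM or well 3 SD below plate mean, unless failing retest; inactive = the rest, including hits failing retest or dose response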
# Dynein transport – inhibitors of GR-EGFP nuclear translocation, primary screen, dynein cargo transport inhibitor project, imaging, high-content, 3617.4 mouse cells | test concentration mostly 20 µM; stimulated with dexamethasone, 1 µM; hits give low values | z-score, hits read low | 0.47% of 220,000 active | AID 1381, 2008;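 active = plate z-score of nuclear minus cytoplasmic receptor signal below a set negative limit, without overly bright fluorescence or cell loss, cut at about -3.5 in these data, passing the limit was not always enough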;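 also: z-score of nuclear minus cytoplasmic ring GR-EGFP intensity difference per well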
#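 Schedule: 48 h induction, then 1 h compound, then 30 min agonist, 37 °C. Buffer or medium: tetracycline-free induction medium containing charcoal-stripped FBS. Reagent: 1.0 µM final dexamethasone stimulus. Evaluation: nuclear versus cytoplasmic GR-EGFP signal, averaged per well. Signal: high-content fluorescence imaging after fixation.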
# CHOP inh conf – retest of CHOP induction inhibitors, confirmation, cell-based; shares compounds with CHOP inhibitor; CHO-CHOP promoter luciferase reporter, tunicamycin-induced, luminescence; inhibition, % at 10 µM; 45% of 2,100 active; AID 504437, 2011;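 active = mean of three repeat readings of reporter signal inhibition above a set limit, cut at about 70% in these data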;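 also: 0% = tunicamycin plus vehicle and 100% = wells lacking tunicamycin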
# Numbers without * were called inactive; nt = no result shown. The sample as a whole holds a higher share of hits than the screen did.
SMILES,UPR CHOP act,XBP1 UPR activ,Beta2AR agonist,CHOP inhibitor,p-CIP stab down,Dynein transport,CHOP inh conf
CSCCC(NS(=O)(=O)c1ccccc1F)C(=O)NNC(=O)c1csc(N2CCOCC2)n1 (stereo unspecified),0.7,0.8,-0.7,nt,nt,nt,nt
Cc1cc(Nc2cccc(F)c2)nc(-c2ccccc2O)n1,5.9,5.1,11.6,51.4,-4.7,-1,nt
CC(NC(=O)COc1ccccc1)C(c1ccccc1)N1CCN(C)CC1 (stereo unspecified),0.1,-3.7,-5.1,98.3*,-12.5,1.06,21.2
COc1cc(/C=N/N=C(/C(=O)c2ccccc2)c2ccccc2)cc(OC)c1O,2.5,-2.3,-4.7,99.1*,-19.0,-0.753,1.4
COc1ccc2nc(NC(=O)C3CCCN(S(=O)(=O)c4cccs4)C3)sc2c1 (stereo unspecified),-1.2,-4.2,13.8,96.2*,-11.0,4.05,51.1
COc1ccc(NC(=O)Cc2ccc(Cl)c(Cl)c2)cn1,0.2,1.4,1.4,31.1,-1.0,-0.585,nt
CC(C)Oc1cc(NC(=O)CS(=O)CC(=O)Nc2cccc(C(F)(F)F)c2)c(Cl)cc1Cl (stereo unspecified),1.9,-1.0,-11.6,107.3*,0.8,-0.242,120.1*
O=C(NC(=S)Nc1nc(-c2cccc([N+](=O)[O-])c2)cs1)c1cc(Cl)ccc1Cl,-2.2,2.0,6.5,6.9,-7.6,0.38,nt
Cc1cc(C)n(-c2nc(N(c3ccccc3)c3ccccc3)nc(-n3nc(C)cc3C)n2)n1,-7.1,-4.8,33.1,108.8*,-12.9,-0.355,139.8*
CCCn1c(=O)c(C(=O)NCC2CCCO2)c(O)c2ccccc21 (stereo unspecified),1.9,4.1,-1.0,-3.4,-13.5,-0.133,nt
O=c1[nH]c(CSc2nnc(NCCCN3CCOCC3)s2)nc2cc(Cl)ccc12,-0.1,-3.0,-7.6,9.5,12.2,-0.0813,nt
C=CCN1C(=O)S/C(=C/c2ccc(Sc3nc4ccccc4[nH]3)o2)C1=O,0.8,-0.1,-9.5,38.2,-3.9,-0.854,nt
Cc1[nH]n(-c2cccc3ccccc23)c(=O)c1C=Nc1ccc2[nH]c(=O)[nH]c2c1,0.7,-1.3,4.0,1.2,10.0,1.65,nt
CC1(C)NC(=O)N(CC(=O)N2CCN(c3cccc(Cl)c3)CC2)C1=O,-0.1,-1.2,1.4,nt,nt,nt,nt
Cc1cc(Cl)ccc1OCCCC(=O)N1CCCCC1,4.2,2.8,-4.7,41.1,6.0,-0.491,nt
CC1(c2ccc(OC(F)F)cc2)NC(=O)N(/N=C/c2c(O)ccc3ccccc23)C1=O (stereo unspecified),-2.1,-1.8,-0.6,100.7*,-5.8,-0.124,95.8*
O=c1c(Br)c(Br)cnn1-c1ccccc1,nt,nt,38.6,106.0*,51.7,-5.84*,118.0*
S=c1[nH]nc(C2CCCCC2)n1/N=C/C(Cl)=C\c1ccccc1,-0.3,5.6,-8.1,101.7*,-11.8,-2.08,28.9
CC(=O)Oc1cccc(/C=c2\sc3nc(-c4ccco4)nn3c2=O)c1,3.8,0.2,7.2,106.5*,-7.4,-1.06,26.7
C[C@@H]1CC=C[C@H]2[C@H]1C(=O)N(Cc1ccccc1)[C@H]2c1ccc2ccccc2c1Br,21.6,2.7,-1.5,98.2*,-13.3,-0.378,59.0
COc1cc(OC)cc(-c2nc3ccccc3c(=O)n2OC(=O)c2ccc(Br)cc2)c1,-1.0,-1.3,16.4,105.6*,-11.5,0.872,111.6*
O=C(O)CCC(C(=O)O)N1C(=O)c2ccccc2C1=O (stereo unspecified),nt,nt,nt,-4.0,nt,nt,nt
COc1ccccc1N1CCN(/N=C/C(Cl)=C/c2ccccc2)CC1,5.2,5.0,-6.5,38.7,-7.4,0.538,nt
COc1ccccc1NCC(O)Cn1c2ccccc2c2ccccc21 (stereo unspecified),-1.3,-0.1,2.3,100.0*,-4.6,-0.489,41.0
O=C1c2sc3nc4ccccc4n3c2C(=O)N1c1ccccc1Cl,4.2,-0.7,46.1*,106.1*,3.1,-2.9,-5.1
SMILES,UPR CHOP act,XBP1 UPR activ,Beta2AR agonist,CHOP inhibitor,p-CIP stab down,Dynein transport,CHOP inh conf
CCN(CC)C(=O)c1ccc(Oc2ccc([N+](=O)[O-])cc2Cl)cc1,1.3,-3.8,0.9,-2.9,5.0,0.229,nt
O=C(CSc1nc2ccccc2[nH]1)N1CCN(c2ccc(F)cc2)CC1,-1.7,-2.2,-11.4,32.3,7.7,-0.503,nt
CN(Cc1ccccc1)C(=O)COC(=O)CCNC(=O)c1ccccc1Cl,-1.3,-1.0,-15.1,-12.3,-7.1,0.251,nt
CCN(C(=S)NC(=O)c1ccccc1Br)C1CCCCC1,-1.6,-2.7,8.5,-11.6,9.4,0.809,nt
Oc1[nH]c2ccccc2c1N=Nc1ccc(F)cc1,0.5,0.8,5.9,97.0*,4.9,-0.289,59.2
O=C(Nc1ccc(Cl)c(C(F)(F)F)c1)NC1CC2CCCC(C1)N2Cc1ccccc1 (stereo unspecified),3.6,9.7,nt,101.4*,2.0,-0.888,97.7*
COc1ccc(CC(=O)Nc2nc(-c3ccc(F)c(F)c3)cs2)cc1,0.6,2.7,-2.7,nt,2.0,nt,nt
O=C1NC(=S)S/C1=C\C=C\c1ccc([N+](=O)[O-])o1,nt,nt,31.6,105.1*,-24.6,-1.87,117.4*
Cc1ccccc1NC(=O)/C=C/c1ccc([N+](=O)[O-])s1,nt,nt,-61.7,102.4*,-38.3,1.9,79.3*
c1cc2c3c(cccc3c1)NC1(CCCCCC1)N2,5.2,5.9,12.1,107.1*,-0.5,-0.564,-4.1
CC(C)(C)c1ccc(OCC(=O)N/N=C/c2ccc(N3CCOCC3)cc2)cc1,2.0,-3.3,8.6,104.7*,0.4,0.29,64.9
Cc1cc(C)cc(N(CC(=O)NCc2ccco2)S(=O)(=O)c2ccccc2)c1,0.9,-4.6,-0.8,nt,-2.2,nt,nt
Cn1nc(-c2ccc(C(=O)Nc3ccc(F)cc3)cc2)c2ccccc2c1=O,-2.1,-2.5,3.9,100.6*,-16.0,-0.63,48.5
Cc1c(Cl)cccc1NC(=O)CCN1C(=O)C2CC=CCC2C1=O (stereo unspecified),-0.3,-5.4,0.2,nt,2.2,nt,nt
N#CC1=C(N)Oc2n[nH]c(-c3cccs3)c2C1c1ccsc1 (stereo unspecified),1.5,3.8,0.3,30.1,-11.6,0.99,nt
CC1(C)CC[C@]2(C(=O)O)CC[C@]3(C)C(=CC[C@@H]4[C@@]5(C)CC[C@H](O[C@@H]6O[C@H](C(=O)O)[C@@H](O)[C@H](O[C@@H]7OC[C@H](O)[C@H](O)[C@H]7O)[C@H]6O)C(C)(C)[C@@H]5CC[C@]43C)[C@@H]2C1,2.3,3.5,39.8,nt,nt,nt,nt
